# Measurements as given in ChEMBL document CHEMBL2040727, “Substituted thiazoles VI. Synthesis and antitumor activity of new 2-acetamido- and 2 or 3-propanamido-thiazole analogs” (2012).
# How the values were obtained:
# Format in all cases: functional
# K562 = assay: Growth inhibition of human K562 cells at 10 uM after 48 hrs by coulter counter analysis; details: K562, 48 h, read-out: GI
# Summary of the method: (§1)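 Single-dose NCI 60-line panel screen of test compounds. Cells grown in RPMI 1640 with 10% FBS. Compounds dissolved in DMSO, then diluted in phosphate buffer saline (final DMSO below 1%). Wells run in duplicate at 6 × 10⁴ cells/ml. Controls held PBS and DMSO at matching dilutions. Incubation 48 h at 37 °C under humidified 5% CO2. Cells diluted tenfold in saline and counted by Coulter counter. Percent growth inhibition taken from mean-graph of treated-cell growth.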
# SW-620 = assay: Growth inhibition of human SW620 cells at 10 uM after 48 hrs by coulter counter analysis; details: SW-620, 48 h, read-out: GI
# Summary of the method: (§2)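 Single-dose screen in the NCI 60 cell line panel. Cells grown in RPMI 1640 with 10% FBS. Compounds dissolved in DMSO and diluted in phosphate buffered saline, final DMSO under 1%. Duplicate wells seeded from culture at 6 × 10⁴ cells/ml. Incubated 48 h at 37 °C, humidified, 5% CO2. Cells diluted tenfold in saline and Coulter-counted. Percent growth inhibition computed against PBS/DMSO controls.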
# ACHN = assay: Growth inhibition of human ACHN cells at 10 uM after 48 hrs by coulter counter analysis; details: read-out: GI; summary of the method: as §1
# RPMI-8226 = assay: Growth inhibition of human RPMI8226 cells at 10 uM after 48 hrs by coulter counter analysis; details: RPMI-8226, 48 h, read-out: GI; summary of the method: as §1
# UACC-62 = assay: Growth inhibition of human UACC62 cells at 10 uM after 48 hrs by coulter counter analysis; details: UACC-62, 48 h, read-out: GI; summary of the method: as §2
# RXF 393 = assay: Growth inhibition of human RXF393 cells at 10 uM after 48 hrs by coulter counter analysis; details: RXF 393, 48 h, read-out: GI; summary of the method: as §1
# UO-31 = assay: Growth inhibition of human UO31 cells at 10 uM after 48 hrs by coulter counter analysis; details: UO-31, 48 h, read-out: GI; summary of the method: as §2
# NCI-H23 = assay: Growth inhibition of human NCI-H23 cells at 10 uM after 48 hrs by coulter counter analysis; details: NCI-H23, 48 h, read-out: GI; summary of the method: as §1
# HCT-15 = assay: Growth inhibition of human HCT15 cells at 10 uM after 48 hrs by coulter counter analysis; details: HCT-15, 48 h, read-out: GI; summary of the method: as §1
# T47D = assay: Growth inhibition of human T47D cells at 10 uM after 48 hrs by coulter counter analysis; details: read-out: GI; summary of the method: as §2
# HT-29 = assay: Growth inhibition of human HT-29 cells at 10 uM after 48 hrs by coulter counter analysis; details: HT-29, 48 h, read-out: GI; summary of the method: as §1
# MCF7 = assay: Growth inhibition of human MCF7 cells at 10 uM after 48 hrs by coulter counter analysis; details: MCF7, 48 h, read-out: GI; summary of the method: as §1
# SK-MEL-5 = assay: Growth inhibition of human SK-MEL-5 cells at 10 uM after 48 hrs by coulter counter analysis; details: SK-MEL-5, 48 h, read-out: GI; summary of the method: as §1
# KM12 = assay: Growth inhibition of human KM12 cells at 10 uM after 48 hrs by coulter counter analysis; details: KM12, 48 h, read-out: GI; summary of the method: as §1
# HL-60(TB) = assay: Growth inhibition of human HL-60(TB) cells at 10 uM after 48 hrs by coulter counter analysis; details: HL-60, 48 h, read-out: GI
# Summary of the method: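 Cells grown in RPMI 1640 with 10% FBS. Compound was dissolved in DMSO and diluted in PBS (under 1% DMSO final), then added in duplicate wells to culture at 6 × 10⁴ cells/ml. PBS/DMSO vehicle controls were included. Incubated at 37 °C, humidified 5% CO₂, for 48 h. Cells were diluted 10-fold in saline and Coulter-counted. Single-dose NCI-60 screen, read as percent growth inhibition.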
# SF-295 = assay: Growth inhibition of human SF295 cells at 10 uM after 48 hrs by coulter counter analysis; details: SF-295, 48 h, read-out: GI; summary of the method: as §1
# DU-145 = assay: Growth inhibition of human DU145 cells at 10 uM after 48 hrs by coulter counter analysis; details: DU-145, 48 h, read-out: GI; summary of the method: as §1
# SK-MEL-2 = assay: Growth inhibition of human SK-MEL-2 cells at 10 uM after 48 hrs by coulter counter analysis; details: SK-MEL-2, 48 h, read-out: GI; summary of the method: as §1
# MOLT-4 = assay: Growth inhibition of human MOLT4 cells at 10 uM after 48 hrs by coulter counter analysis; details: MOLT-4, 48 h, read-out: GI; summary of the method: as §1
# SR = assay: Growth inhibition of human SR cells at 10 uM after 48 hrs by coulter counter analysis; details: read-out: GI; summary of the method: as §2
# U-251 = assay: Growth inhibition of human U251 cells at 10 uM after 48 hrs by coulter counter analysis; details: U-251, 48 h, read-out: GI; summary of the method: as §2
# HCT-116 = assay: Growth inhibition of human HCT116 cells at 10 uM after 48 hrs by coulter counter analysis; details: HCT-116, 48 h, read-out: GI; summary of the method: as §1
# A549 = assay: Growth inhibition of human A549/ATCC cells at 10 uM after 48 hrs by coulter counter analysis; details: A549, 48 h, read-out: GI; summary of the method: as §1
# NCI-H322M = assay: Growth inhibition of human NCI-H322M cells at 10 uM after 48 hrs by coulter counter analysis; details: read-out: GI; summary of the method: as §1
# OVCAR-4 = assay: Growth inhibition of human OVCAR4 cells at 10 uM after 48 hrs by coulter counter analysis; details: OVCAR-4, 48 h, read-out: GI; summary of the method: as §1
# HCC 2998 = assay: Growth inhibition of human HCC2998 cells at 10 uM after 48 hrs by coulter counter analysis; details: HCC 2998, 48 h, read-out: GI; summary of the method: as §1
# M14 = assay: Growth inhibition of human M14 cells at 10 uM after 48 hrs by coulter counter analysis; details: M14, 48 h, read-out: GI; summary of the method: as §1
# PC-3 = assay: Growth inhibition of human PC3 cells at 10 uM after 48 hrs by coulter counter analysis; details: PC-3, 48 h, read-out: GI; summary of the method: as §1
# A498 = assay: Growth inhibition of human A498 cells at 10 uM after 48 hrs by coulter counter analysis; details: A498, 48 h, read-out: GI; summary of the method: as §1
# CCRF-CEM = assay: Growth inhibition of human CCRF-CEM cells at 10 uM after 48 hrs by coulter counter analysis; details: read-out: GI; summary of the method: as §1
# NCI-H460 = assay: Growth inhibition of human NCI-H460 cells at 10 uM after 48 hrs by coulter counter analysis; details: NCI-H460, 48 h, read-out: GI; summary of the method: as §1
# HOP-92 = assay: Growth inhibition of human HOP92 cells at 10 uM after 48 hrs by coulter counter analysis; details: HOP-92, 48 h, read-out: GI; summary of the method: as §1
# SF-539 = assay: Growth inhibition of human SF539 cells at 10 uM after 48 hrs by coulter counter analysis; details: SF-539, 48 h, read-out: GI; summary of the method: as §1
# SNB-75 = assay: Growth inhibition of human SNB75 cells at 10 uM after 48 hrs by coulter counter analysis; details: SNB-75, 48 h, read-out: GI; summary of the method: as §2
SMILES,inhibition of growth at 10 µM (K562) [%],inhibition of growth at 10 µM (SW-620) [%],inhibition of growth at 10 µM (ACHN) [%],inhibition of growth at 10 µM (RPMI-8226) [%],inhibition of growth at 10 µM (UACC-62) [%],inhibition of growth at 10 µM (RXF 393) [%],inhibition of growth at 10 µM (UO-31) [%],inhibition of growth at 10 µM (NCI-H23) [%],inhibition of growth at 10 µM (HCT-15) [%],inhibition of growth at 10 µM (T47D) [%],inhibition of growth at 10 µM (HT-29) [%],inhibition of growth at 10 µM (MCF7) [%],inhibition of growth at 10 µM (SK-MEL-5) [%],inhibition of growth at 10 µM (KM12) [%],inhibition of growth at 10 µM (HL-60(TB)) [%],inhibition of growth at 10 µM (SF-295) [%],inhibition of growth at 10 µM (DU-145) [%],inhibition of growth at 10 µM (SK-MEL-2) [%],inhibition of growth at 10 µM (MOLT-4) [%],inhibition of growth at 10 µM (SR) [%],further results
CCOC(=O)c1sc(NC(=O)CCN2CCN(c3ccccc3)CC2)nc1C,< 10,< 10,< 10,< 10,< 10,< 10,19.7,< 10,< 10,< 10,< 10,< 10,< 10,< 10,< 10,< 10,< 10,< 10,< 10,< 10,inhibition of growth at 10 µM (U-251): < 10%; inhibition of growth at 10 µM (HCT-116): < 10%; inhibition of growth at 10 µM (A549): < 10%; inhibition of growth at 10 µM (NCI-H322M): < 10%; inhibition of growth at 10 µM (OVCAR-4): < 10%; inhibition of growth at 10 µM (HCC 2998): < 10%; inhibition of growth at 10 µM (M14): < 10%; inhibition of growth at 10 µM (PC-3): < 10%; inhibition of growth at 10 µM (A498): 12.8%; inhibition of growth at 10 µM (CCRF-CEM): < 10%; inhibition of growth at 10 µM (NCI-H460): < 10%; inhibition of growth at 10 µM (HOP-92): 17.5%; inhibition of growth at 10 µM (SF-539): < 10%; inhibition of growth at 10 µM (SNB-75): < 10%
CCOC(=O)c1sc(NC(=O)C(C)N2CCOCC2)nc1C (stereo not drawn),< 10,< 10,< 10,< 10,< 10,< 10,14.2,< 10,< 10,< 10,< 10,< 10,< 10,< 10,< 10,< 10,< 10,< 10,< 10,< 10,inhibition of growth at 10 µM (U-251): < 10%; inhibition of growth at 10 µM (HCT-116): < 10%; inhibition of growth at 10 µM (A549): < 10%; inhibition of growth at 10 µM (NCI-H322M): < 10%; inhibition of growth at 10 µM (OVCAR-4): < 10%; inhibition of growth at 10 µM (HCC 2998): < 10%; inhibition of growth at 10 µM (M14): < 10%; inhibition of growth at 10 µM (PC-3): < 10%; inhibition of growth at 10 µM (A498): < 10%; inhibition of growth at 10 µM (CCRF-CEM): < 10%; inhibition of growth at 10 µM (NCI-H460): < 10%; inhibition of growth at 10 µM (HOP-92): < 10%; inhibition of growth at 10 µM (SF-539): < 10%; inhibition of growth at 10 µM (SNB-75): 24.4%
